# Source: PubChem BioAssay AID504382 (The Scripps Research Institute Molecular Screening Center, 2011)
# Screen size: about 2,500 compounds; about 460 (18%) were called active. A selection follows. Unmarked numbers belong to inactive results.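 The calls were made as follows: active = mean activation above a cutoff of low control average plus 3 SD from the earlier screen (cut at about 12% in these data); inactive = the rest.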
# Assay: IANBD-channel fluorescence artefacts in buffer – biochemical, artefact control for cardiac RTF calcium sensitizer project, confirmation (AID 504382)
# Conditions: IANBD fluorescence interference counterscreen, EC20 Ca2+, at 7.2 µM, hits give high values, scaled: EC20 calcium 0, EC100 calcium 100
# In short: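 timing = compound incubation 15 min at 25 °C before fluorescence reading | technique = fluorescence at 480 nm excitation, 540 nm emission | evaluation = interference relative to controls | replication = triplicate wells per compound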
row,Structure (SMILES),fluorescence artifact activation
1,COc1ccc(CCNC(=O)c2ccccc2OCc2c(C)noc2C)cc1,-0.02%
2,CC1CC(C)CN(S(=O)(=O)N2CCCC(C(=O)NC3CCCCC3)C2)C1 (stereo not given),78.2% (active)
3,N#C/C(=C\c1ccccn1)c1nc2ccccc2s1,0.06%
4,O=C(Nc1ccc(S(=O)(=O)Nc2ncccn2)cc1)c1nn(Cc2ccccc2)c(=O)c2ccccc12,303% (active)
5,CSc1nnnn1-c1c(C)cc(C)cc1C,0.04%
6,COc1ccccc1NC(=O)/C=C/C(=O)O,0.29%
7,CN(CC(=O)NCc1ccc(Cl)cc1)S(=O)(=O)c1cccc2cccnc12,0.14%
8,CSCCC(NC(=O)c1ccccc1Cl)C(=O)N1CCC1 (stereo not given),-0.06%
9,Cc1cc(N2CCCC2)ccc1/C=C1\NC(=S)N(C)C1=O,5.61%
10,CCOC(=O)c1ccccc1-n1nnnc1C,0.06%
11,Cc1ccc(/C=C2\Oc3c(ccc(O)c3CN3CCN(C)CC3)C2=O)cc1,0.13%
12,c1ccc2c(c1)CN1CCCC1=N2,-0.08%
13,O=c1[nH]c(-[n+]2ccccc2)c(/C=N/NC([S-])=Nc2ccccc2)s1,0.03%
14,CCOc1ccc2nc3cc(NCc4ccc(OC)cc4)ccc3c(N)c2c1,0.41%
15,O=C(NC1CCCCC1)C(c1ccc(F)cc1)N(Cc1ccccc1)C(=O)CN1C(=O)c2ccccc2S1(=O)=O (stereo not given),27.8% (active)
16,CN(C)C=Nc1c(Br)cc(Br)c2nonc12,16.1% (active)
17,CC1(C)CC(=O)C2=C(C1)OC(N)=C(C#N)C21CCN(Cc2ccccc2)CC1,0.25%
18,N#CCCN(C(=O)c1ccco1)c1ccccc1,1610% (active)
19,COC(=O)c1cc2c(cc1NC(=O)CSCCc1ccccn1)OCO2,0.01%
20,CSC(=NCc1ccco1)NC#N,0.12%
21,COc1ccc(/C(O)=C2\C(=O)C(=O)N(Cc3ccco3)C2c2cc(OC)ccc2OC)cc1 (stereo not given),0.4%
22,CCOC(=O)Cc1csc(N(C)C)n1,0.08%
23,CCCN1C(=O)/C(=C/c2ccc(N3CCOCC3)cc2)NC1=S,131% (active)

row,Structure (SMILES),fluorescence artifact activation
1,CCC(=O)Nc1nc2c(c(=O)[nH]1)CCCC2,0.02%
2,Cc1cc(C)n(-c2ccc([N+](=O)[O-])cc2-c2nn[nH]n2)n1,2.39%
3,N#C/C(=C\c1ccc(N2CCCCC2)o1)C(N)=O,2.99%
4,O=C(O)C1CCC(CNCc2ccccc2Cl)CC1 (stereo not given),0.76%
5,O=C(Nc1ccccc1)NC1CS(=O)(=O)CC1O (stereo not given),32.8% (active)
6,COc1cc(/C=C2\SC(=O)NC2=O)ccc1Oc1ccc([N+](=O)[O-])cn1,25% (active)
7,CCn1cc([N+](=O)[O-])c(C(=O)Nc2ccn(Cc3ccccc3)n2)n1,1.63%
8,Cn1c(CN2CCCC2)nc2cc(NC(=O)COc3ccc([N+](=O)[O-])cc3)ccc21,0.82%
9,Cc1ccc(C(C)NC(=O)c2cccs2)cc1C (stereo not given),174% (active)
10,CCOc1ccc(-c2nc3scc(-c4cccs4)c3c(=O)[nH]2)cc1,15.2% (active)
11,C=CCOc1ccc(C2C(C(=O)c3cccs3)=C(O)C(=O)N2c2nnc(C)s2)cc1 (stereo not given),0.1%
12,CCOc1cccc2c1OC1(C)CC2NC(=O)N1c1cccc(C(=O)NCc2ccccn2)c1 (stereo not given),0.6%
13,FC(F)(F)c1ccc(-c2nc(=S)[nH][nH]2)cc1,-0.01%
14,Cc1ccc(C(C(=O)NC2CCCC2)N(C(=O)Cc2cccs2)c2cccc(C)c2C)o1 (stereo not given),0%
15,N#CC1=C(N)Oc2cc(O)c(Cl)cc2C1c1ccccc1F (stereo not given),54.3% (active)
16,Oc1[nH]c2ccc(Br)cc2c1N=Nc1ccc(F)cc1,5.56%
17,O=c1oc2c3c4c(cc2c(C(F)(F)F)c1CCN1CCOCC1)CCCN4CCC3,-0.03%
18,CCc1ccc(/C=N/n2c(C)cc(C)c(C#N)c2=O)cc1,0.12%
19,CN(N=Nc1ccc([N+](=O)[O-])cc1)c1ccccc1,7.25%
20,CSCCC(NC(=O)c1ccc(Cl)cc1)C(=O)OCC(=O)c1ccc[nH]1 (stereo not given),0.05%
21,O=C(NCc1ccco1)C1CC(c2c(Cl)cccc2Cl)=NO1 (stereo not given),-0.09%
22,CCN1/C(=C2\SC(=S)N(Cc3ccccc3)C2=O)Sc2ccccc21,0.08%
23,O=C(C1=NN[C@@H]2C(=O)N(c3ccccc3C(F)(F)F)C(=O)[C@H]12)c1ccc2ccccc2n1,22.3% (active)

row,Structure (SMILES),fluorescence artifact activation
1,COc1ccccc1-c1nnc(SCc2nc3ccccc3s2)n1C,7.19%
2,COc1cccc(/C(O)=C/c2nc3ccc(C(=O)NCCc4ccc(Cl)cc4)cc3[nH]c2=O)c1,0.43%
3,N#CC1(C#N)CC(C=O)=C(N)C1(C#N)CC(=O)c1ccc(F)cc1 (stereo not given),2.93%
4,COc1ccccc1N1CCN(C(=O)c2cn(-c3ccccc3)nc2-c2cccnc2)CC1,0.33%
5,COc1ccc(/C=C2/SC(c3ccc(C)cc3)=NC2=O)cc1OC,6.74%
6,CCn1cc(/C=C/C(=O)Nc2c(C)nn(Cc3ccccc3C)c2C)cn1,0.05%
7,Cn1nc(C(F)(F)F)c(-c2ccc(Br)cc2)c1NC(=O)c1ccco1,0.14%
8,Brc1ccc(-c2cn3nc4c(nc3n2)CCCC4)cc1,3.81%
9,N#C/C(=C\c1coc2ccc(O)cc2c1=O)C(=O)Nc1nc2ccccc2s1,1.92%
10,CN(Cc1ccccc1)C(=O)c1ccc(NC(=O)Cc2ccc(NC(=O)C3CCCN(S(=O)(=O)c4cccc([N+](=O)[O-])c4)C3)cc2)cc1 (stereo not given),0.65%
11,COc1cc(/C=C2\SC(=Nc3ccccc3)NC2=O)cc(Cl)c1O,0.21%
12,N#Cc1c(NCCCO)nc(-c2ccccc2)c2c1CCCC2,4.04%
13,Cc1ccccc1N=Cc1cc2c(cc1O)OC(N)=C(C#N)C2c1ccccc1 (stereo not given),0.04%
14,N#Cc1ccccc1NC(=O)CNc1ccc(Cl)c(C(F)(F)F)c1,1.46%
15,CC(C)(CN1CCc2ccccc2C1)NS(=O)(=O)c1ccc(Cl)cc1,0.2%
16,CCOC(=O)c1c(/N=C/c2cccc([N+](=O)[O-])c2O)sc(C)c1C,2.1%
17,N#Cc1c(-c2ccccc2F)cc(C2CC2)nc1SCC(=O)c1cccs1,0.28%
18,CN(C)S(=O)(=O)c1ccc(C(=O)Oc2cc(=O)[nH]c3ccccc23)cc1,0.2%
19,CCC12CN3CCN(CC(C3)/C1=N\NC(=O)Nc1ccccc1)C2,-0.04%
20,CCN(CC)c1ccc(/C=C/c2cccc[n+]2C)c(OC)c1,22.6% (active)
21,O=C(Nc1ccc(F)cc1F)c1ccc(COc2c(F)c(F)cc(F)c2F)o1,-0.01%
22,O=C(N/N=C/c1ccc2c(c1)OCO2)/C(=C/c1ccc2c(c1)OCO2)NC(=O)c1ccccc1,0.46%
23,CC(C)CC1=NN2C(=N)/C(=C\c3coc4ccccc4c3=O)C(=O)N=C2S1,2.69%

row,Structure (SMILES),fluorescence artifact activation
1,CCN(CC)S(=O)(=O)c1ccc2c(c1)nc(CCC(=O)Nc1ccc3c(c1)OCO3)n2C,0.09%
2,COc1cc(OC)c(NC(=O)c2cc3ccccc3cc2O)cc1Cl,0.48%
3,O=C(NN1C(=O)c2ccccc2NC1c1ccco1)c1ccccc1 (stereo not given),0.03%
4,COc1cc(/C=C(\C#N)c2nc3ccccc3s2)ccc1OCC(=O)Nc1ccccc1,36.6% (active)
5,NC(=S)Nc1c(Cl)cccc1Cl,-0.03%
6,CCOC(=O)CN1C(=O)S/C(=C/C=C/c2ccc(N(C)C)cc2)C1=O,-0.03%
7,CCN(CC)C1=CC2=CC(=C(C#N)C#N)CCC2CC1 (stereo not given),0.13%
8,Cc1ccc(/C=C2\Oc3c(ccc(O)c3CN3CCN(CCO)CC3)C2=O)cc1,4.11%
9,CC1(c2cccc(Br)c2)NC(=O)NC1=O (stereo not given),16.7% (active)
10,COc1cc(/C=N\NC(=O)CC(=O)NCCc2ccccc2)ccc1O,0.17%
11,CCOc1ccccc1N1CCN(CC(=O)N(CC(C)C)c2c(N)n(CC(C)C)c(=O)[nH]c2=O)CC1,13.8% (active)
12,O=C1CCNc2ccc(-c3ccccc3)cc21,0.1%
13,COc1ccc(C2C(C(C)=O)=C(C)N=c3s/c(=C\c4cc(C)n(C)c4C)c(=O)n32)c(OC)c1 (stereo not given),4.81%
14,Cn1cc(C2=C(c3ccc(Cl)cc3Cl)C(=O)NC2=O)c2ccccc21,12.7% (active)
15,COc1ccc(OC)c(C2C3CN(C(C)C)CC=C3C(C#N)=C(N)C2(C#N)C#N)c1 (stereo not given),1.64%
16,Cc1ccc2[nH]c(C)c(/C=C/c3cc[n+](C)cc3)c2c1,54.8% (active)
17,O=C(COC(=O)C1CC2C=CC1C2)Nc1cccc(S(=O)(=O)N2CCCCCC2)c1 (stereo not given),-0.04%
18,C=CCN1C(=O)[C@@H]2Cc3c([nH]c4ccccc34)C(c3ccc(O)cc3)N2C1=S (stereo not given in full),-0.05%
19,CCn1cc(Cl)c(C(=O)NNC(=O)CCn2cc([N+](=O)[O-])cn2)n1,-0.04%
20,COc1cc(OC)c(C2N(c3ccc(Cl)c(Cl)c3)C(=O)C3CCCN32)cc1OC (stereo not given),-0.1%
21,Cc1ccc(C(=O)/C=C/c2cn(CC(O)CN3CCOCC3)c3ccccc23)cc1 (stereo not given),0.01%
